Results as given in ChEMBL document CHEMBL1629713, “Discovery of benzoylisoindolines as a novel class of potent, selective and orally active GlyT1 inhibitors” (Bioorg Med Chem Lett, 2010).
Converted amounts (≈) assume the structure as drawn.

Legend:
[1] = target: T1, Sodium- and chloride-dependent glycine transporter 2 (Homo sapiens, UniProt Q9Y345); experiment: Inhibition of human GlyT2 expressed in CHO cells assessed as inhibition of [3H]glycine uptake by liquid scintillation counting; format: cell-based
T1 sequence (Q9Y345 whole entry): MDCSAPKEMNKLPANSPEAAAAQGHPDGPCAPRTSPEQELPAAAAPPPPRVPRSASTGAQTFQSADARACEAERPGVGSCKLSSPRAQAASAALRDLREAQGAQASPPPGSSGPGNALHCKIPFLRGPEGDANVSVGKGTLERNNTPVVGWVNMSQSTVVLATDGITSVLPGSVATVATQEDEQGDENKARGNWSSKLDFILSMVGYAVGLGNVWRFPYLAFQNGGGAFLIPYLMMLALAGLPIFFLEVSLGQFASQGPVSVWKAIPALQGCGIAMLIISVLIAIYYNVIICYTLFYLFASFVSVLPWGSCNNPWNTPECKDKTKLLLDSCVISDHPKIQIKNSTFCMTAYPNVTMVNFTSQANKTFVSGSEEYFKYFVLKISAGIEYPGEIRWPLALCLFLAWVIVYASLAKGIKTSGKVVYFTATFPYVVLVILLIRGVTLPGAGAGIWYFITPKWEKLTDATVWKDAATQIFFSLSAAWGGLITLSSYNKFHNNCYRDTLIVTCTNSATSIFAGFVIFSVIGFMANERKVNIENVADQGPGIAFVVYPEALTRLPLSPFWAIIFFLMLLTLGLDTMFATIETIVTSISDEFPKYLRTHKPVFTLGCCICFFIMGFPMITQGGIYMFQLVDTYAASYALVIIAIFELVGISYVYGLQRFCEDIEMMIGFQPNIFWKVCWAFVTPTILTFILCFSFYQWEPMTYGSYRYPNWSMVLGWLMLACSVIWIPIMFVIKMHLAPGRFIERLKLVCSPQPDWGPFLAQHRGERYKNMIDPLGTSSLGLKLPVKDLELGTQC
Outline: (§1)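 [3H]-glycine uptake inhibition in cells transfected with human GlyT1 or human GlyT2 cDNA. EC50 values averaged from at least two independent experiments.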

[2] = Aqueous solubility of the compound by lyophilisate solubility assay; format: physicochemical; conditions: buffer
Outline: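 LYSA: compound in DMSO solution lyophilized, then dissolved in 0.05 M phosphate buffer pH 6.5, stirred 1 h and shaken 2 h; solubility in µg/ml.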

[3] = Permeability of the compound by PAMPA; format: ADME; conditions: read-out: permeability
Outline: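 PAMPA: permeation constant Pe (10^-6 cm/s) measured through artificial membranes.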

[4] = target: T2, Sodium- and chloride-dependent glycine transporter 1 (Homo sapiens, UniProt P48067); experiment: Inhibition of human GlyT1 expressed in CHO cells assessed as inhibition of [3H]glycine uptake by liquid scintillation counting; format: cell-based; outline: as §1
T2 sequence (P48067 whole entry): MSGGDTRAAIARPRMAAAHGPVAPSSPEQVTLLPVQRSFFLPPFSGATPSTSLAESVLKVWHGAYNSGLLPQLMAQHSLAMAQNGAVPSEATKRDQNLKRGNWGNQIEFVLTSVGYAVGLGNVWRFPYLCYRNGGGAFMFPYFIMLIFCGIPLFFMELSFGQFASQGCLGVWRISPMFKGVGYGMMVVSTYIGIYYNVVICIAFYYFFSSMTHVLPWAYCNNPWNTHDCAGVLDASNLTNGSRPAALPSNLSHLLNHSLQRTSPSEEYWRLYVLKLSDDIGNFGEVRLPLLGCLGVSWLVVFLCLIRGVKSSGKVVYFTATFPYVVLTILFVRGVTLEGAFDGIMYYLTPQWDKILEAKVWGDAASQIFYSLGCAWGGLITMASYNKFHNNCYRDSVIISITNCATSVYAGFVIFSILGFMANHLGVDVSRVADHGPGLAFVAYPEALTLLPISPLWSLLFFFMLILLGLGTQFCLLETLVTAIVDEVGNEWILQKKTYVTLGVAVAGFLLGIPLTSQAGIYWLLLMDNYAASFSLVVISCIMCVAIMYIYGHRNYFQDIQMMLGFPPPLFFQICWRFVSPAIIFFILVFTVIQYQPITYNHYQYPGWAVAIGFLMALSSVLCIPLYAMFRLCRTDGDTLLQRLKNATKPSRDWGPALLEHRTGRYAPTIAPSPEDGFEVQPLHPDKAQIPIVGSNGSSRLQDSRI

[5] = Oral bioavailability in rat; format: ADME, organism-based; conditions: in vivo
Mus musculus = experiment: Antipsychotic activity in po dosed mouse assessed as inhibition of L-687414-induced hyperlocomotion after 60 mins; format: functional; conditions: 1 h, read-out: ID50 (the source's name)
Outline: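 Mice given compound orally, n = 8 per group; hyperlocomotion induced by L-687,414. Horizontal activity counts recorded over a 60-min period and reported as group means. ID50 (mg/kg) derived from dose-dependent inhibition of the L-687,414-induced response.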

hERG (KCNH2) = hERG (KCNH2) (Homo sapiens, UniProt Q12809); experiment: Inhibition of human ERG at 10 uM by patch clamp assay
Outline: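 hERG block measured by patch clamp at 10 µM; values averaged from at least two independent experiments.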

[6] = Volume of distribution in rat; format: ADME, organism-based; conditions: in vivo
[7] = Clearance in rat; format: ADME, organism-based; conditions: in vivo
[8] = Ratio of drug level in brain to plasma in rat; format: ADME; conditions: read-out: BPR

hERG (KCNH2), sequence (Q12809 whole entry): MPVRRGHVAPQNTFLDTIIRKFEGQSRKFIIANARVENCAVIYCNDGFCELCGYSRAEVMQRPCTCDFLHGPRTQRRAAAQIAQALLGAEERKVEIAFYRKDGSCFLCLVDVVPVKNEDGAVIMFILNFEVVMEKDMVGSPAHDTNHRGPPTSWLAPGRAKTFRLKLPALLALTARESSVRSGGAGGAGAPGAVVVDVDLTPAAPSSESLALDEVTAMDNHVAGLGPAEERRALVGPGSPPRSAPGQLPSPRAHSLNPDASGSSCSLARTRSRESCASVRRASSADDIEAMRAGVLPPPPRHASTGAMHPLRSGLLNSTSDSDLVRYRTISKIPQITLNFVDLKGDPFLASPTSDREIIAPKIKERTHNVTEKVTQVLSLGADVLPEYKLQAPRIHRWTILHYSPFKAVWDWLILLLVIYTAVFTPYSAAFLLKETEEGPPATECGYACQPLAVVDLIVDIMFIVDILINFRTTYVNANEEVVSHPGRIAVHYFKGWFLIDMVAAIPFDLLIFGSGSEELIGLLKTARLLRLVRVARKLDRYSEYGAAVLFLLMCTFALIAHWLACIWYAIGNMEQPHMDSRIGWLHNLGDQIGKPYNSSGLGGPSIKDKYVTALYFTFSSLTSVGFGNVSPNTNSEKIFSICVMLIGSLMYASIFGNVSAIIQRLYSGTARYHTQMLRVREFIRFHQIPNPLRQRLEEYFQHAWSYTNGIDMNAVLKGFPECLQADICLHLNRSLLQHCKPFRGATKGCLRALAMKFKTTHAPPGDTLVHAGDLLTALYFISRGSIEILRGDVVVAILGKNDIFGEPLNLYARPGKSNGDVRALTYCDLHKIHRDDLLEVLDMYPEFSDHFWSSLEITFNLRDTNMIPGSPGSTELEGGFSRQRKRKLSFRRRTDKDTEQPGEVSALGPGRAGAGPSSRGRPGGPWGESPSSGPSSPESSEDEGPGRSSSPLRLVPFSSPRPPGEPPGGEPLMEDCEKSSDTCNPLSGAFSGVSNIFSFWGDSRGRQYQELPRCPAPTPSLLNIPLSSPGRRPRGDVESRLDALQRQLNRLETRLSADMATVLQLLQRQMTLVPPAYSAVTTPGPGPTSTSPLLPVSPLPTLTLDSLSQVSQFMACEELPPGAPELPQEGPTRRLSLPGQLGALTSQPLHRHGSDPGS

SMILES | EC50 [1] | solubility [2] | Papp [3] | EC50 [4] | bioavailability [5] | ED50 (Mus musculus) | inhibition at 10 µM (hERG (KCNH2)) | Vd [6] | clearance [7] | Kp [8]
C[C@H](Oc1ccc(S(C)(=O)=O)cc1C(=O)N1Cc2ccc(C(F)(F)F)nc2C1)C(F)(F)F | > 30000 nM | 429 µg/mL (≈ 889 µM) | 5.5 ×10⁻⁶ cm/s | 250 nM |  |  |  |  |  | 
C[C@H](Oc1ccc(S(C)(=O)=O)cc1C(=O)N1Cc2ccccc2C1)C(F)(F)F | > 30000 nM | < 1 µg/mL | 0.8 ×10⁻⁶ cm/s | 2540 nM |  |  |  |  |  | 
Cc1cccc2c1CN(C(=O)c1cc(S(C)(=O)=O)ccc1O[C@@H](C)C(F)(F)F)C2 | > 30000 nM | 73 µg/mL (≈ 171 µM) | 4.2 ×10⁻⁶ cm/s | 3360 nM |  |  |  |  |  | 
C[C@H](Oc1ccc(S(C)(=O)=O)cc1C(=O)N1Cc2ccc(N3CCN(C)CC3)cc2C1)C(F)(F)F | > 30000 nM | 490 µg/mL (≈ 958 µM) | 1.5 ×10⁻⁶ cm/s | 2080 nM |  |  |  |  |  | 
C[C@H](Oc1ccc(S(C)(=O)=O)cc1C(=O)N1Cc2ccc(C(F)(F)F)cc2C1)C(F)(F)F | > 30000 nM | 1 µg/mL (≈ 2.08 µM) | 0.7 ×10⁻⁶ cm/s | 21 nM | 23% | 2 mg/kg | 59% | 2.9 L/kg | 1.7 mL/min/kg | 1
CC(C)COc1ccc(S(C)(=O)=O)cc1C(=O)N1Cc2cc(C(F)(F)F)cnc2C1 | > 30000 nM | 445 µg/mL (≈ 1010 µM) | 5.5 ×10⁻⁶ cm/s | 30 nM |  |  | 37% |  |  | 
C[C@H](Oc1ccc(S(C)(=O)=O)cc1C(=O)N1Cc2ccc(-c3ccccn3)cc2C1)C(F)(F)F | > 30000 nM | 30 µg/mL (≈ 61.2 µM) | 0.8 ×10⁻⁶ cm/s | 84 nM |  |  |  |  |  | 
C[C@H](Oc1ccc(S(C)(=O)=O)cc1C(=O)N1Cc2cnc(C(F)(F)F)cc2C1)C(F)(F)F | > 30000 nM | 470 µg/mL (≈ 974 µM) | 3.9 ×10⁻⁶ cm/s | 132 nM |  |  |  |  |  | 
C[C@H](Oc1ccc(S(C)(=O)=O)cc1C(=O)N1Cc2ccc(N3CCOCC3)cc2C1)C(F)(F)F | > 30000 nM | 355 µg/mL (≈ 712 µM) | 4.3 ×10⁻⁶ cm/s | 275 nM |  |  |  |  |  | 
CS(=O)(=O)c1ccc(OCCC(F)(F)F)c(C(=O)N2Cc3cc(C(F)(F)F)cnc3C2)c1 | > 30000 nM | 513 µg/mL (≈ 1060 µM) | 4.3 ×10⁻⁶ cm/s | 111 nM |  | 3 mg/kg |  |  |  | 
CS(=O)(=O)c1ccc(-c2ccc(F)c(F)c2)c(C(=O)N2Cc3cc(C(F)(F)F)cnc3C2)c1 | > 30000 nM | 42 µg/mL (≈ 87.1 µM) | 6.4 ×10⁻⁶ cm/s | 30 nM |  | 1 mg/kg | 38% |  |  | 
C[C@H](Oc1ccc(S(C)(=O)=O)cc1C(=O)N1Cc2ccc(-c3ccccc3)cc2C1)C(F)(F)F | 12000 nM | 4 µg/mL (≈ 8.17 µM) | 2.6 ×10⁻⁶ cm/s | 13 nM |  | 6 mg/kg | 67% |  |  | 
CS(=O)(=O)c1ccc(OCc2ccccc2)c(C(=O)N2Cc3cc(C(F)(F)F)cnc3C2)c1 | > 30000 nM | 72 µg/mL (≈ 151 µM) | 0.8 ×10⁻⁶ cm/s | 805 nM |  |  |  |  |  | 
COc1ccc2c(c1)CN(C(=O)c1cc(S(C)(=O)=O)ccc1O[C@@H](C)C(F)(F)F)C2 | > 30000 nM | 46 µg/mL (≈ 104 µM) | 2.7 ×10⁻⁶ cm/s | 180 nM |  |  |  |  |  | 
CS(=O)(=O)c1ccc(-c2ccc(F)cc2)c(C(=O)N2Cc3ccc(C4CCOCC4)cc3C2)c1 | > 30000 nM | 15 µg/mL (≈ 31.3 µM) | 1.4 ×10⁻⁶ cm/s | 16 nM |  | 0.3 mg/kg | 36% |  |  | 
C[C@H](Oc1ccc(S(C)(=O)=O)cc1C(=O)N1Cc2cccc(C#N)c2C1)C(F)(F)F | > 30000 nM | 259 µg/mL (≈ 591 µM) | 0.8 ×10⁻⁶ cm/s | 770 nM |  |  |  |  |  | 
CS(=O)(=O)c1ccc(OCCC(F)(F)F)c(C(=O)N2Cc3ccc(C4CCOCC4)cc3C2)c1 | > 30000 nM | 334 µg/mL (≈ 671 µM) | 4.1 ×10⁻⁶ cm/s | 137 nM |  |  |  |  |  | 
CC(C)Oc1ccc(S(C)(=O)=O)cc1C(=O)N1Cc2cc(C(F)(F)F)cnc2C1 | > 30000 nM | 114 µg/mL (≈ 266 µM) | 4.1 ×10⁻⁶ cm/s | 70 nM |  | 1 mg/kg | 10% |  |  | 
C[C@H](Oc1ccc(S(C)(=O)=O)cc1C(=O)N1Cc2ccc(-c3ccncc3)cc2C1)C(F)(F)F | > 30000 nM | 25 µg/mL (≈ 51 µM) | 4.2 ×10⁻⁶ cm/s | 17 nM |  | 3 mg/kg | 58% |  |  | 
C[C@H](Oc1ccc(S(C)(=O)=O)cc1C(=O)N1Cc2ccc(N3CCCC3)cc2C1)C(F)(F)F | 14300 nM | < 1 µg/mL | 0.8 ×10⁻⁶ cm/s | 180 nM |  |  |  |  |  | 
C[C@H](Oc1ccc(S(C)(=O)=O)cc1C(=O)N1Cc2ccc(C3CCCCO3)cc2C1)C(F)(F)F (stereo not given in full) | > 30000 nM | < 1 µg/mL | 0.9 ×10⁻⁶ cm/s | 205 nM |  |  |  |  |  | 
COc1cccc2c1CN(C(=O)c1cc(S(C)(=O)=O)ccc1O[C@@H](C)C(F)(F)F)C2 | > 30000 nM | 85 µg/mL (≈ 192 µM) | 4.8 ×10⁻⁶ cm/s | 1940 nM |  |  |  |  |  | 
CS(=O)(=O)c1ccc(N2CCOCC2)c(C(=O)N2Cc3cc(C(F)(F)F)cnc3C2)c1 | > 30000 nM | 495 µg/mL (≈ 1090 µM) | 0.9 ×10⁻⁶ cm/s | 3000 nM |  |  |  |  |  | 
